An excerpt weighted towards active compounds, which were near 1.8% of everything screened.
SENP1 inh = inhibitors of human SENP1 SUMO protease catalytic domain; inhibition, % at 10 µM; Q9P0U3; AID 624204; recombinant SENP1 catalytic domain, CyPet-SUMO1-YPet FRET cleavage; 360,000 tested, 0.21% active;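 active = inhibition at least 30% at 10 µM, raw YFP signal under a set limit, fluorescence ratio 0.5 to 1.5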
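Assay system – human recombinant His6-tagged SENP1 catalytic domain enzyme · Input – SENP1 enzyme, 20 pM final · Buffer or medium – Tris pH 8 buffer plus EDTA, NaCl, BME, BSA, NP40, catalase · Schedule – 50 min reaction at room temperature · Technique – FRET read of cyan and yellow fluorescence · Control set – no-enzyme wells low, DMSO-plus-enzyme wells high control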
TPT1 inhibitor = C. albicans TPT1 enzyme inhibition; recombinant caTPT1, FP RNA substrate dephosphorylation; inhibition, % at 5 µM; 300,000 tested, 0.81% active; AID 1962;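 active = inhibition above the mean of all tested compounds plus 3 SD, set per screening campaign, cut at about 24% in these data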
SUMO HTRF inh = SUMOylation inhibition; P63279; HTRF SUMOylation assay, SAE1/SAE2 + UBC9, in vitro; inhibition, % at 35 µM; 290,000 tested, 0.36% active; in the data active = inhibition above about 50%, passing the limit was not always enough
HNF4A DNA FP = change in binding of human HNF4 alpha to DNA; HNF4a-FITC DNA binding, fluorescence polarization, 1 h; activity change, % at 10 µM; 360,000 tested, 0.3% active; in the data active = activity change above about 30%, passing the limit was not always enough
CSN deneddyl inh = CSN deneddylation inhibition. Q92905. Purified CSN, SCF-Nedd8-OG deneddylation, fluorescence polarization. inhibition, % at 12.5 µM. 360,000 tested, 0.38% active. AID 651999;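 active = pattern-corrected inhibition above about 35%, with an unprinted fluorescence ratio check between 0.5 and 1.5, limit read from the data, passing the limit was not always enough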
Target sequence (Q92905 whole entry, looked up, one chain of several): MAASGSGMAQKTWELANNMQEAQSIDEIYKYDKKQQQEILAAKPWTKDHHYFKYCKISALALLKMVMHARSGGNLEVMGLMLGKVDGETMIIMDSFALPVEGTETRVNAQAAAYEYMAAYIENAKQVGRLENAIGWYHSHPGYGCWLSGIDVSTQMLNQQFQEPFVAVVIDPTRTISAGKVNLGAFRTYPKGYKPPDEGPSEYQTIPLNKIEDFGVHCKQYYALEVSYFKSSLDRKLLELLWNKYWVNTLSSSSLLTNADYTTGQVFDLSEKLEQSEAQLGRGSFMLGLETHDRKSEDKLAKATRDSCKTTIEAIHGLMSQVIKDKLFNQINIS
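Test system: Human Csn5 produced in HEK293T cells | Compound: 12.5 µM single point | Times: 90 min, room temperature | Signal: Fluorescence polarization readout | Read-out basis: % inhibition of substrate cleavage by Csn5 | Controls: no-enzyme wells high, enzyme-with-substrate wells low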
Rpn11 block = blocks the human proteasome subunit Rpn11; O00487; human 26S proteasome, Ub4-pepOG fluorescence polarization; 20S core pre-blocked with epoxomicin; calls only at 20 µM; 360,000 tested, 0.59% active; AID 588493;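 active = inhibition at 20 µM, scaled to each plate's controls, above about 33%, limit read from the data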
Target sequence (O00487 whole entry, looked up): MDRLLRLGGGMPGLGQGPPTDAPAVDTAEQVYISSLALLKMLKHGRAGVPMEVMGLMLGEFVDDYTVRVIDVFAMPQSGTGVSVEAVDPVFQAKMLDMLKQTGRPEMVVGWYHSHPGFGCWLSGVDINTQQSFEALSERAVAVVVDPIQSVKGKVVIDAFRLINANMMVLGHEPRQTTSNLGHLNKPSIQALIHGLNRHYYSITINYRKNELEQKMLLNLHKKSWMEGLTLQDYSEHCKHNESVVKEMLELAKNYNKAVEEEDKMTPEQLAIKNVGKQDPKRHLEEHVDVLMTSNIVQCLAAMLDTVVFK
Rpn11 confirm = confirmation of human proteasome Rpn11 inhibitors; inhibition, % at 20 µM; 1,900 tested, 29% active; purified human 26S proteasome, Ub4-pepOG fluorescence polarization; proteasome pretreated with epoxomicin; shares compounds with Rpn11 block
MMP-2 counter = MMP-2 (human) inhibition counter-screen; shares compounds with Rpn11 block; recombinant MMP-2, FRET peptide cleavage fluorescence; inhibition, % at 20 µM; 1,900 tested, 4% active; AID 602330;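 note: human MMP-2 activated beforehand with APMA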
Thrombin inh = counter-screen for RPN11 inhibitors: inhibition of bovine thrombin. shares compounds with Rpn11 block. bovine thrombin cleavage of Ub4-pepOG, fluorescence polarization. inhibition, % at 20 µM. 1,900 tested, 13% active. AID 602333;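 active = mean inhibition at least 40% at 20 µM, or signal 3 deviations below plate average, so some actives read negative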
Of the large screens only hits and unclear results are named; the others gave an inactive call (follow-up assays come after a bar, where shown); ! = repeats disagree. Cut-off read from the data, not from the text of the source, unless noted: active = inhibition above about 40%; inactive = the rest.

O=C(N/N=C\c1ccc(OC(=O)c2cccs2)cc1)c1ccc(Cl)cc1	Rpn11 block active | Rpn11 confirm inactive | MMP-2 counter inactive | Thrombin inh inactive
C#CCOCCOCCOCCNc1nc(N2CCN(C(=O)CCCCCCCCCCNC(=O)Cn3cc(CCCCCN)nn3)CC2)nc(N2CCN(C(=O)CCCCCCCCCCNC(=O)[C@@H](CCC(=O)O)n3cc(CCCCCN)nn3)CC2)n1	none (no result: SUMO HTRF inh)
CC(=O)N1CCN(c2ccc(NC(=O)c3cccc(OCc4ccccc4)c3)cc2)CC1	Rpn11 block active | Rpn11 confirm inactive | MMP-2 counter inactive | Thrombin inh inactive
Cc1nn(-c2ccccc2)c(N2CCCC2)c1/C=C1\N=C(c2ccc(F)cc2)OC1=O	Rpn11 block active | Rpn11 confirm inactive | MMP-2 counter inactive | Thrombin inh inactive
CCCCc1ccc(-c2csc(/C(C#N)=C/c3ccc(C)o3)n2)cc1	HNF4A DNA FP 42.4, CSN deneddyl inh 40.8, Rpn11 block active | Rpn11 confirm inactive | MMP-2 counter inactive | Thrombin inh inactive
C=CCNC(=S)NNC(=O)c1cccnc1	none
O=C(Cn1c(=O)cnc2ccccc21)Nc1ccccc1N1CCOCC1	none
CCOC(=O)C1Nc2ccc(C(=O)O)cc2C2C=CCC12 (stereo not given)	none
COc1ccc(-c2cc3c(=O)n(CC(=O)NCCCN4CCC(N5CCCCC5)CC4)nc(C)n3n2)cc1	none
Cc1ccc(C(=O)NC(=S)NCc2cccnc2)c(C)c1	none
COc1cccc(/C=C2\SC(=S)N(C(C(=O)O)c3ccccc3)C2=O)c1OC (stereo not given)	none
Cc1noc(C)c1NC(=O)N(C)C[C@H]1Oc2ccc(NS(=O)(=O)c3ccc(F)cc3)cc2C(=O)N([C@H](C)CO)C[C@@H]1C	Rpn11 block active (no result: TPT1 inhibitor, SUMO HTRF inh) | Rpn11 confirm inactive | MMP-2 counter inactive | Thrombin inh inactive
Cc1nnc(-c2cccc(Br)c2)c2cn(-c3ccccc3Cl)nc12	Rpn11 block active | Rpn11 confirm inactive | MMP-2 counter inactive | Thrombin inh inactive
COc1ccc(O)c(/C=N/NC(=O)c2ccc(OCc3cccc(Br)c3)cc2)c1	HNF4A DNA FP 43.8, Rpn11 block active | Rpn11 confirm 55.5 | MMP-2 counter inactive | Thrombin inh inactive
C=CCNCCCOc1ccc(Cl)cc1C(C)(C)C	none
O=C(O)c1cc(N/N=C/c2ccc(-c3ccc(F)cc3)o2)ccc1Cl	none
CCC(CO)Oc1cc(NC(=O)c2ccc(F)cc2)c2ncn(C(C)C)c2c1 (stereo not given)	none (no result: TPT1 inhibitor, SUMO HTRF inh)
COc1ccccc1Cc1c(-c2ccc(C)cc2)nc2ccc(Br)cn12	CSN deneddyl inh 100, Rpn11 block active (no result: TPT1 inhibitor, SUMO HTRF inh) | Rpn11 confirm inactive | MMP-2 counter inactive | Thrombin inh inactive
O=C(Nc1ccc(Cl)c(Cl)c1)Nc1nnc(-c2ccncc2)s1	Rpn11 block active | Rpn11 confirm inactive | MMP-2 counter inactive | Thrombin inh inactive
Fc1ccc(Nc2cccc3nccnc23)cc1	none
O=C(C[C@H]1C[C@H](C(=O)N2CCOCC2)[C@@]2(CCC3CCCC3)c3[nH]c4cc(-c5ccco5)ccc4c3CCN2C1=O)NCCC1=CCCCC1	Rpn11 block active (no result: TPT1 inhibitor, SUMO HTRF inh) | Rpn11 confirm inactive | MMP-2 counter inactive | Thrombin inh inactive
O=C(Cn1c2ccccc2c(=O)c2ccccc21)N/N=C/c1cc([N+](=O)[O-])ccc1N1CCCCC1	Rpn11 block active | Rpn11 confirm inactive | MMP-2 counter inactive | Thrombin inh inactive
CC(=O)c1ccccc1NC(=O)Cn1c(=O)cnc2ccccc21	Rpn11 block active | Rpn11 confirm inactive | MMP-2 counter inactive | Thrombin inh inactive
COc1ccccc1NS(=O)(=O)c1cc(N=N/C(C(=O)Nc2ccc(Cl)cc2)=C(/C)O)ccc1C	Rpn11 block active (no result: TPT1 inhibitor, SUMO HTRF inh) | Rpn11 confirm inactive | MMP-2 counter inactive | Thrombin inh inactive
COc1ccc(OC)c(/C=N/NC(=O)CSc2cc(C)nc3c(OC)cccc23)c1	Rpn11 block active | Rpn11 confirm inactive | MMP-2 counter inactive | Thrombin inh inactive
CC(C)C(C)NC(=O)COC(=O)/C=C/c1ccc(S(=O)(=O)N2CCc3ccccc32)cc1 (stereo not given)	none
COc1ccc(/C(C)=N/NC(=O)c2nnn(-c3nonc3N)c2-c2ccccc2)cc1	Rpn11 block active | Rpn11 confirm 93.3 | MMP-2 counter inactive | Thrombin inh inactive
N#C/C(=C\c1ccc(-c2cccc([N+](=O)[O-])c2)o1)C(=O)Nc1nc(-c2cccs2)cs1	Rpn11 block active | Rpn11 confirm inactive | MMP-2 counter inactive | Thrombin inh inactive
CC1=NN(c2ccccc2)C(=O)C1/C=C1\NC(=S)NC1=O (stereo not given)	Rpn11 block active | Rpn11 confirm 84.2 | MMP-2 counter inactive | Thrombin inh inactive
O=C(Nc1nc(-c2ccccn2)cs1)c1cccc(-n2cnnn2)c1	none
O=c1cc(O)c2c(=O)n(C3CCCCC3)c3ccccc3c2o1	Rpn11 block active | Rpn11 confirm inactive | MMP-2 counter inactive | Thrombin inh inactive
O=C(Nc1ccccc1)c1cc2ccccc2o1	none
Cn1c(C(=O)NCCN2CCCCCC2)cc2c(=O)n(C)c3ccccc3c21	Rpn11 block active | Rpn11 confirm inactive | MMP-2 counter inactive | Thrombin inh inactive
CCN(C(=O)COC(=O)c1cc(S(=O)(=O)Nc2c(C)n(C)n(-c3ccccc3)c2=O)ccc1Cl)C1CCCCC1	none
CCOC(=O)C1CCCN(C2=NC(=O)/C(=C/c3ccc(O)c(OCC)c3)S2)C1 (stereo not given)	Rpn11 block active | Rpn11 confirm inactive | MMP-2 counter inactive | Thrombin inh inactive
Cc1cccc(NC(=O)C(C)SCc2nc3sc4c(c3c(=O)[nH]2)CCCC4)n1 (stereo not given)	Rpn11 block active (no result: SUMO HTRF inh) | Rpn11 confirm inactive | MMP-2 counter inactive | Thrombin inh inactive
CCCCCCCCCC(=O)O	none (no result: TPT1 inhibitor, SUMO HTRF inh)
O=S(=O)(c1cccc(Br)c1)N1CCN(S(=O)(=O)c2ccc3c(c2)OCCO3)CC1	none (no result: TPT1 inhibitor, SUMO HTRF inh)
Cc1ccc(S(=O)(=O)N(C)CC(=O)NNC(=O)Cc2cccc(F)c2)cc1	none (no result: TPT1 inhibitor, SUMO HTRF inh)
O=C(N=NC(=O)c1ccco1)c1ccc2c(O)n(N3C(=O)c4ccccc4C3=O)c(O)c2c1	Rpn11 block active | Rpn11 confirm inactive | MMP-2 counter inactive | Thrombin inh inactive
CC(=O)Nc1ccc(CN(C)c2c(C)nc3ccc(C(=O)N4CCN(c5ccccc5)CC4)cn23)cc1	none (no result: TPT1 inhibitor, SUMO HTRF inh)
Cc1nn2c(N3CCCC3)c3c(nc2c1-c1ccccc1)CCC3	Rpn11 block active | Rpn11 confirm inactive | MMP-2 counter inactive | Thrombin inh inactive
COC(=O)c1sccc1NC(=O)c1cc(OC)cc(OC)c1	none
CN(C)S(=O)(=O)c1cccc(NC(=O)CCc2nc3sc4c(c3c(=O)[nH]2)CCCC4)c1	none (no result: TPT1 inhibitor, SUMO HTRF inh)
COCCn1c(=NC(=O)c2nc3ccccc3s2)sc2cc(S(C)(=O)=O)ccc21	none

Screening data (PubChem)
